ChEMBL document CHEMBL1139934, “Synthesis and biological activity of imidazopyridine anticoccidial agents: part I” (Eur J Med Chem, 2007)

How the values were obtained:
Eimeria mitis [1] = assay: Anticococcidal activity against Eimeria mitis in Chick assessed as reduction in oocyte at 12.5 ppm relative to control; assay type: functional; parameters: scale not given: the % may be the effect or the level left
Method in brief: (§1)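 Expanded Mini-Assay Coccidiosis (ExMAC) in chickens infected with E. tenella, E. acervulina, E. mitis and E. maxima. Compound given in the feed at the stated ppm. Efficacy for each species is scored 0 to 4 from the percent oocyst reduction relative to an untreated control. Where a compound was tested more than once, all values are reported.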

Eimeria tenella [2] = assay: Anticococcidal activity against Eimeria tenella in Chick assessed as reduction in oocyte at 12.5 ppm relative to control; assay type: functional; parameters: scale not given: the % may be the effect or the level left; method in brief: as §1
Eimeria tenella [3] = assay: Anticococcidal activity against Eimeria tenella in Chick assessed as reduction in oocyte at 25 ppm relative to control; assay type: functional; parameters: scale not given: the % may be the effect or the level left; method in brief: as §1
Eimeria tenella [4] = assay: Anticococcidal activity against Eimeria tenella in Chick assessed as reduction in oocyte at 6.25 ppm relative to control; assay type: functional; parameters: scale not given: the % may be the effect or the level left; method in brief: as §1
Eimeria maxima [5] = assay: Anticococcidal activity against Eimeria maxima in Chick assessed as reduction in oocyte at 6.25 ppm relative to control; assay type: functional; parameters: scale not given: the % may be the effect or the level left; method in brief: as §1
Eimeria mitis [6] = assay: Anticococcidal activity against Eimeria mitis in Chick assessed as reduction in oocyte at 6.25 ppm relative to control; assay type: functional; parameters: scale not given: the % may be the effect or the level left; method in brief: as §1
Eimeria acervulina [7] = assay: Anticococcidal activity against Eimeria acervulina in Chick assessed as reduction in oocyte at 25 ppm relative to control; assay type: functional; parameters: scale not given: the % may be the effect or the level left; method in brief: as §1
Eimeria acervulina [8] = assay: Anticococcidal activity against Eimeria acervulina in Chick assessed as reduction in oocyte at 6.25 ppm relative to control; assay type: functional; parameters: scale not given: the % may be the effect or the level left; method in brief: as §1
[9] = target: cGMP-dependent protein kinase (Eimeria tenella, UniProt Q8MMZ8); assay: Inhibition of Eimeria tenella cGMP-dependent protein kinase by Ten_K assay
cGMP-dependent protein kinase, sequence (Q8MMZ8 whole entry): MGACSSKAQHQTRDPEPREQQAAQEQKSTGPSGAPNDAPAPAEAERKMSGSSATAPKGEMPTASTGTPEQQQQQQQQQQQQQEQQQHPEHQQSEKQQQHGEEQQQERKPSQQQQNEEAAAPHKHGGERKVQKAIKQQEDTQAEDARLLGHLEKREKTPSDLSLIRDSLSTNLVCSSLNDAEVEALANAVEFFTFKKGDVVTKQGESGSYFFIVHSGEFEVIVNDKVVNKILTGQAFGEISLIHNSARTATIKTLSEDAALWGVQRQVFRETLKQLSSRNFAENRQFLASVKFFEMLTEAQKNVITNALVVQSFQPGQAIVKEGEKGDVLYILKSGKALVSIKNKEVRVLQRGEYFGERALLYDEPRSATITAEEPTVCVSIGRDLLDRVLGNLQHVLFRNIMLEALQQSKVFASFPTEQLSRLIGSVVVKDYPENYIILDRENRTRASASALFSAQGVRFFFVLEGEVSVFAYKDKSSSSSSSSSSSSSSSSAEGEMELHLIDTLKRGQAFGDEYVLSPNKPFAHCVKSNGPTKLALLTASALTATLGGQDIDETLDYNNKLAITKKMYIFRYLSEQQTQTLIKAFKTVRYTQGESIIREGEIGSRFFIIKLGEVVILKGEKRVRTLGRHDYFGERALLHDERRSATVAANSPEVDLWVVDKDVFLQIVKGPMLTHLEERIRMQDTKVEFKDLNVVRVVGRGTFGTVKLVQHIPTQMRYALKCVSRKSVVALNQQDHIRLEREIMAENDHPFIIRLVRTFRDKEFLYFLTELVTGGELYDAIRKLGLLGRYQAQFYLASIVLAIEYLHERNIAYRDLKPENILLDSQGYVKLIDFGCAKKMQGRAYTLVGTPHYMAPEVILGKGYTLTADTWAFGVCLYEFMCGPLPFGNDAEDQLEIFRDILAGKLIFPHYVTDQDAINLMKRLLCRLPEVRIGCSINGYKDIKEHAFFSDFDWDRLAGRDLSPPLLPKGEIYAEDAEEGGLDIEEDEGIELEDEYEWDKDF
Method in brief: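 Ten_K (Tenella Kinase) assay measuring inhibition of E. tenella PKG enzyme activity. Result expressed as the concentration giving 50% inhibition (IC50, nM). Where a compound was tested more than once, all values are reported.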

Eimeria maxima [10] = assay: Anticococcidal activity against Eimeria maxima in Chick assessed as reduction in oocyte at 12.5 ppm relative to control; assay type: functional; parameters: scale not given: the % may be the effect or the level left; method in brief: as §1
Eimeria maxima [11] = assay: Anticococcidal activity against Eimeria maxima in Chick assessed as reduction in oocyte at 25 ppm relative to control; assay type: functional; parameters: scale not given: the % may be the effect or the level left; method in brief: as §1
Eimeria mitis [12] = assay: Anticococcidal activity against Eimeria mitis in Chick assessed as reduction in oocyte at 25 ppm relative to control; assay type: functional; parameters: scale not given: the % may be the effect or the level left; method in brief: as §1
Eimeria acervulina [13] = assay: Anticococcidal activity against Eimeria acervulina in Chick assessed as reduction in oocyte at 12.5 ppm relative to control; assay type: functional; parameters: scale not given: the % may be the effect or the level left; method in brief: as §1
Eimeria tenella [14] = assay: Anticococcidal activity against Eimeria tenella in Chick assessed as reduction in oocyte at 3.13 ppm relative to control; assay type: functional; parameters: scale not given: the % may be the effect or the level left; method in brief: as §1
Eimeria acervulina [15] = assay: Anticococcidal activity against Eimeria acervulina in Chick assessed as reduction in oocyte at 3.13 ppm relative to control; assay type: functional; parameters: scale not given: the % may be the effect or the level left; method in brief: as §1
Eimeria maxima [16] = assay: Anticococcidal activity against Eimeria maxima in Chick assessed as reduction in oocyte at 3.13 ppm relative to control; assay type: functional; parameters: scale not given: the % may be the effect or the level left; method in brief: as §1
Eimeria mitis [17] = assay: Anticococcidal activity against Eimeria mitis in Chick assessed as reduction in oocyte at 3.13 ppm relative to control; assay type: functional; parameters: scale not given: the % may be the effect or the level left; method in brief: as §1
Eimeria mitis [18] = assay: Anticococcidal activity against Eimeria mitis in Chick assessed as reduction in oocyte at 1.25 ppm relative to control; assay type: functional; parameters: scale not given: the % may be the effect or the level left; method in brief: as §1
Eimeria acervulina [19] = assay: Anticococcidal activity against Eimeria acervulina in Chick assessed as reduction in oocyte at 1.25 ppm relative to control; assay type: functional; parameters: scale not given: the % may be the effect or the level left; method in brief: as §1
Eimeria maxima [20] = assay: Anticococcidal activity against Eimeria maxima in Chick assessed as reduction in oocyte at 1.25 ppm relative to control; assay type: functional; parameters: scale not given: the % may be the effect or the level left; method in brief: as §1
Eimeria tenella [21] = assay: Anticococcidal activity against Eimeria tenella in Chick assessed as reduction in oocyte at 1.25 ppm relative to control; assay type: functional; parameters: scale not given: the % may be the effect or the level left; method in brief: as §1
Eimeria maxima [22] = assay: Anticococcidal activity against Eimeria maxima in Chick assessed as reduction in oocyte at 50 ppm relative to control; assay type: functional; parameters: scale not given: the % may be the effect or the level left; method in brief: as §1
Eimeria mitis [23] = assay: Anticococcidal activity against Eimeria mitis in Chick assessed as reduction in oocyte at 50 ppm relative to control; assay type: functional; parameters: scale not given: the % may be the effect or the level left; method in brief: as §1
Eimeria tenella [24] = assay: Anticococcidal activity against Eimeria tenella in Chick assessed as reduction in oocyte at 50 ppm relative to control; assay type: functional; parameters: scale not given: the % may be the effect or the level left; method in brief: as §1
Eimeria acervulina [25] = assay: Anticococcidal activity against Eimeria acervulina in Chick assessed as reduction in oocyte at 50 ppm relative to control; assay type: functional; parameters: scale not given: the % may be the effect or the level left; method in brief: as §1
[26] = target: cGMP-dependent protein kinase (Eimeria tenella) (UniProt Q8MMZ8); assay: Inhibition of Eimeria tenella cGMP-dependent protein kinase at 100 nM by Ten_K assay
cGMP-dependent protein kinase (Eimeria tenella), sequence (Q8MMZ8 2-1003 limits assumed): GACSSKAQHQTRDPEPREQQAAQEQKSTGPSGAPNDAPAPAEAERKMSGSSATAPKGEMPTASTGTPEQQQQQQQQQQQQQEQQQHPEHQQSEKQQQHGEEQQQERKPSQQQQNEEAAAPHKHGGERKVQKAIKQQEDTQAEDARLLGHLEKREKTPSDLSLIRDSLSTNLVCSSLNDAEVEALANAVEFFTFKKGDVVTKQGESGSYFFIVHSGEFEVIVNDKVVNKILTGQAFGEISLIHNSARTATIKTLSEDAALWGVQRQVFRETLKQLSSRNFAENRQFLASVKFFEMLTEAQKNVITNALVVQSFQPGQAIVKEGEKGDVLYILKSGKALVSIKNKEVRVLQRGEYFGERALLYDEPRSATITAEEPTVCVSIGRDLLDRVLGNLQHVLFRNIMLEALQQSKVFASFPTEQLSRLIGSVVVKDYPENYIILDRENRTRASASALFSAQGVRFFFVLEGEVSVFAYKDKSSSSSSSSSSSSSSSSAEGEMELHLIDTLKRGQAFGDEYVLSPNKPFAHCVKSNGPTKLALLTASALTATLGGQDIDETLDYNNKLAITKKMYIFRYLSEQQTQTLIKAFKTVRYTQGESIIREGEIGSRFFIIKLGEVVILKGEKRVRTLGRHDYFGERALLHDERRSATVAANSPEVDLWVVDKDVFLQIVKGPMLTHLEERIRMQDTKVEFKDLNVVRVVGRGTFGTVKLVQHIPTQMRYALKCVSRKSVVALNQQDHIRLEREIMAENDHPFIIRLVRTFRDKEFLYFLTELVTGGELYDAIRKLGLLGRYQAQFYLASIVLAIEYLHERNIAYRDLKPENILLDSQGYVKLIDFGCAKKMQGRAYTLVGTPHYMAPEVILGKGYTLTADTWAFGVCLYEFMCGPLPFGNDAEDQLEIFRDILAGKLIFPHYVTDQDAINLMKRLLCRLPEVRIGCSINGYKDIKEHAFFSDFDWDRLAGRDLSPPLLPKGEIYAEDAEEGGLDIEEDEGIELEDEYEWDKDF

SMILES	Activity (Eimeria mitis [1]) [%]	Activity (Eimeria tenella [2]) [%]	Activity (Eimeria tenella [3]) [%]	Activity (Eimeria tenella [4]) [%]	Activity (Eimeria maxima [5]) [%]	Activity (Eimeria mitis [6]) [%]	Activity (Eimeria acervulina [7]) [%]	Activity (Eimeria acervulina [8]) [%]	IC50 [9] [nM]	Activity (Eimeria maxima [10]) [%]	Activity (Eimeria maxima [11]) [%]	Activity (Eimeria mitis [12]) [%]	Activity (Eimeria acervulina [13]) [%]	further results
CN(C)Cc1ccn2c(-c3ccnc(NC(=O)C4CC4)n3)c(-c3ccc(F)cc3)nc2c1	80	80	80	50	<50	<50	80	80	0.42	80	50	80	80	
CN(C)Cc1ccn2c(-c3ccnc(NCc4cccc(F)c4)n3)c(-c3ccc(F)cc3)nc2c1	<50	<50	50	<50	<50	<50	80	<50	0.09	80	80	50	50	
CN(C)Cc1ccn2c(-c3ccnc(NCC4CC4)n3)c(-c3ccc(F)cc3)nc2c1	80	80	80	<50	80	<50	80	80	0.064	80	80	80	80	
CN(C)Cc1ccn2c(-c3ccnc(NC4CCC4)n3)c(-c3ccc(F)cc3)nc2c1	50	80	80	80	50	<50	80	<50	0.22	80	80	80	80	
Cc1cnc(N)nc1-c1c(-c2ccc(F)cc2)nc2cc(CN(C)C)ccn12	80	80	80	<50	80	<50	80	<50	0.23	80	80	80	<50	
CN(C)Cc1ccn2c(-c3ccnc(NCCCO)n3)c(-c3ccc(F)cc3)nc2c1	80	80		80	80	<50		<50	0.33	80			80	
CN(C)Cc1ccn2c(-c3ccnc(NC4CCCC4)n3)c(-c3ccc(F)cc3)nc2c1	80	80		80	<50	50		80	0.102	80			80	
CN(C)Cc1ccn2c(-c3ccnc(N)n3)c(-c3c(F)cc(F)cc3F)nc2c1	<50	80	80	<50	50	50	80	50	0.52	80	100	<50	80	Activity (Eimeria tenella [14]): 50%; Activity (Eimeria acervulina [15]): <50%; Activity (Eimeria maxima [16]): 80%; Activity (Eimeria mitis [17]): 50%
CN(C)Cc1ccn2c(-c3nc(N)ncc3F)c(-c3ccc(F)cc3)nc2c1			80	80	<50	<50	100	50	0.23		100	50		Activity (Eimeria mitis [18]): <50%; Activity (Eimeria acervulina [19]): 100%; Activity (Eimeria maxima [20]): <50%; Activity (Eimeria tenella [21]): 80%
CN(C)Cc1ccn2c(-c3ccnc(NCCO)n3)c(-c3ccc(F)cc3)nc2c1	<50	50	80	<50	50	<50	80	<50	0.3	80	80	80	<50	
CN(C)Cc1ccn2c(-c3ccnc(NC4CC4)n3)c(-c3ccc(F)cc3)nc2c1	50	80	80	<50	80	<50	80	80	0.08	80	80	80	80	
COCCNc1nccc(-c2c(-c3ccc(F)cc3)nc3cc(CN(C)C)ccn23)n1	<50	80	80	<50	50	<50	80	<50	0.25	80	80	<50	80	
CN(C)Cc1ccn2c(-c3ccnc(NC4CCCCC4)n3)c(-c3ccc(F)cc3)nc2c1	50	80	80	80	80	<50	50	<50	0.12	80	80	80	<50	
CN(C)Cc1ccn2c(-c3ccnc(N)n3)c(-c3ccc(F)cc3)nc2c1	80	80	80	<50	80	<50	80	<50	0.23	80	80	80	<50	
CN(C)Cc1ccn2c(-c3ccnc(NC(=O)C4CCC4)n3)c(-c3ccc(F)cc3)nc2c1	80	80	80	80	<50	<50	80	<50	0.27	80	80	80	<50	
CCCCNc1nccc(-c2c(-c3ccc(F)cc3)nc3cc(CN(C)C)ccn23)n1									2.14					Activity (Eimeria maxima [22]): <50%; Activity (Eimeria mitis [23]): <50%; Activity (Eimeria tenella [24]): <50%; Activity (Eimeria acervulina [25]): <50%
CN(C)Cc1ccn2c(-c3ccnc(NS(=O)(=O)Cc4ccccc4)n3)c(-c3ccc(F)cc3)nc2c1			<50				<50				<50	<50		inhibition [26]: 40%
CN(C)Cc1ccn2c(-c3ccnc(NCc4c(F)cccc4F)n3)c(-c3ccc(F)cc3)nc2c1	<50	<50	50	<50	50	<50	<50	<50	0.06	80	80	80	<50	
CCCC(=O)Nc1nccc(-c2c(-c3ccc(F)cc3)nc3cc(CN(C)C)ccn23)n1	80	80		<50	80	<50		<50	0.63	80			80	
